According to ChEMBL document CHEMBL1145915, “Molecular model of the alpha(IIb)beta(3) integrin” (J Med Chem, 2003):

How the values were obtained:
Integrin alpha-V/beta-3 = Integrin alpha-V/beta-3 (Homo sapiens, UniProt P05106+P06756); experiment: Inhibition of binding to human Vitronectin receptor (integrin alphaV-beta3); assay type: protein-complex assay
Procedure, shortened: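 Scintillation proximity binding assay with lyophilized wheat germ agglutinin SPA beads. Receptor was αvβ3 integrin purified from HEK 293 cells overexpressing human recombinant αvβ3. Tracer was a 125I-labeled ligand, and test compounds were scored by displacement of its binding.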

[1] = biological target: Integrin alpha-IIb/beta-3 (Homo sapiens, UniProt P05106+P08514); experiment: Inhibition of human alphaIIb-beta3 integrin in platelet aggregation assay
Integrin alpha-IIb/beta-3, sequence (P05106 27-788 limits assumed): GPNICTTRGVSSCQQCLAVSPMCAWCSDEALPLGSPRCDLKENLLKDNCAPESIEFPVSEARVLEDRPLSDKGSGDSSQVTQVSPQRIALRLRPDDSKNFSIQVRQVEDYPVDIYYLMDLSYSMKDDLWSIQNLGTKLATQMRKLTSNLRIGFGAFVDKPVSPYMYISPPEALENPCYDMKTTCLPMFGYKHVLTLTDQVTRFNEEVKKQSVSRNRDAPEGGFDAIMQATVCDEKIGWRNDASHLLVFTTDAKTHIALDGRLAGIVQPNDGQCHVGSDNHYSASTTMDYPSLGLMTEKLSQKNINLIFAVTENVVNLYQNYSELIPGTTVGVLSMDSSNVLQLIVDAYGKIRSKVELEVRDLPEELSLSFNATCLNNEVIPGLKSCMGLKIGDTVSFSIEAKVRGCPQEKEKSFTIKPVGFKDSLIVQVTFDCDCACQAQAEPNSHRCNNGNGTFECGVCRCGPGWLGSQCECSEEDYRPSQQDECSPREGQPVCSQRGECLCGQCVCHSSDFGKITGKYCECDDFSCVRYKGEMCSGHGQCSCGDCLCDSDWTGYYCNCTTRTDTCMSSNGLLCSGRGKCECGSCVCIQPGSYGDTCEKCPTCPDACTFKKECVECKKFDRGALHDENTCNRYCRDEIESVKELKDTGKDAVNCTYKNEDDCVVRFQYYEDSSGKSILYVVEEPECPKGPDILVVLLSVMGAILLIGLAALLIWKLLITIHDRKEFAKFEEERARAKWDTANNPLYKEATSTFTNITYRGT
Integrin alpha-IIb/beta-3, sequence (P08514 32-887 limits assumed): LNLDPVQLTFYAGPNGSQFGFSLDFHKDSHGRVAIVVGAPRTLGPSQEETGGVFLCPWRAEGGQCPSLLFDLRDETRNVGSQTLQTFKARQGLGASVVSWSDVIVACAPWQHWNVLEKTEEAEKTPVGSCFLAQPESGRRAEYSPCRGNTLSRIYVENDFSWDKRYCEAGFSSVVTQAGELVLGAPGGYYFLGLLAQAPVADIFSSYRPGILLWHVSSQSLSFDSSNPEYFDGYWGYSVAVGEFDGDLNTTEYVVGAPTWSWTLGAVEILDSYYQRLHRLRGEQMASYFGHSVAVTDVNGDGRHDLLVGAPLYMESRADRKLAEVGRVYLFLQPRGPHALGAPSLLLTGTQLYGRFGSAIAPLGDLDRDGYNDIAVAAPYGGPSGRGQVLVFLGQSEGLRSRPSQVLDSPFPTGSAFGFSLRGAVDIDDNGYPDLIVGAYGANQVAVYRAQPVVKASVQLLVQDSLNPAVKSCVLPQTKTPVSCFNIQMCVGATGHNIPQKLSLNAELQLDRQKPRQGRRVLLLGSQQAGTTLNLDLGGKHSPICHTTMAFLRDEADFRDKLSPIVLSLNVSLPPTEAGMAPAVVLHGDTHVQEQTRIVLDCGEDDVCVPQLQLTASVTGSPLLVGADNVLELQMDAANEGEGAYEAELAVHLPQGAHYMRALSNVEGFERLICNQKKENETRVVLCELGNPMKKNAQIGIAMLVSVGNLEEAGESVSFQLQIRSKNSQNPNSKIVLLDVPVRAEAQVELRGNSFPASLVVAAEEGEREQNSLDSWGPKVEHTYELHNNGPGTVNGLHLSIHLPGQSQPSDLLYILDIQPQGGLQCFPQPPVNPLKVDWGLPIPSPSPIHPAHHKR
Integrin alpha-IIb/beta-3, sequence (P08514 891-1039 limits assumed): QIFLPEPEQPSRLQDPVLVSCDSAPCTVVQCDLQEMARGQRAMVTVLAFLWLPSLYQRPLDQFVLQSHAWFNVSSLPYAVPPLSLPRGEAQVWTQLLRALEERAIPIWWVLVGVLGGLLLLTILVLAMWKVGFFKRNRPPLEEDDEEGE

Integrin alpha-V/beta-3, sequence (P05106 27-788 limits assumed): as the sequence (P05106 27-788 limits assumed) above
Integrin alpha-V/beta-3, sequence (P06756 31-889 limits assumed): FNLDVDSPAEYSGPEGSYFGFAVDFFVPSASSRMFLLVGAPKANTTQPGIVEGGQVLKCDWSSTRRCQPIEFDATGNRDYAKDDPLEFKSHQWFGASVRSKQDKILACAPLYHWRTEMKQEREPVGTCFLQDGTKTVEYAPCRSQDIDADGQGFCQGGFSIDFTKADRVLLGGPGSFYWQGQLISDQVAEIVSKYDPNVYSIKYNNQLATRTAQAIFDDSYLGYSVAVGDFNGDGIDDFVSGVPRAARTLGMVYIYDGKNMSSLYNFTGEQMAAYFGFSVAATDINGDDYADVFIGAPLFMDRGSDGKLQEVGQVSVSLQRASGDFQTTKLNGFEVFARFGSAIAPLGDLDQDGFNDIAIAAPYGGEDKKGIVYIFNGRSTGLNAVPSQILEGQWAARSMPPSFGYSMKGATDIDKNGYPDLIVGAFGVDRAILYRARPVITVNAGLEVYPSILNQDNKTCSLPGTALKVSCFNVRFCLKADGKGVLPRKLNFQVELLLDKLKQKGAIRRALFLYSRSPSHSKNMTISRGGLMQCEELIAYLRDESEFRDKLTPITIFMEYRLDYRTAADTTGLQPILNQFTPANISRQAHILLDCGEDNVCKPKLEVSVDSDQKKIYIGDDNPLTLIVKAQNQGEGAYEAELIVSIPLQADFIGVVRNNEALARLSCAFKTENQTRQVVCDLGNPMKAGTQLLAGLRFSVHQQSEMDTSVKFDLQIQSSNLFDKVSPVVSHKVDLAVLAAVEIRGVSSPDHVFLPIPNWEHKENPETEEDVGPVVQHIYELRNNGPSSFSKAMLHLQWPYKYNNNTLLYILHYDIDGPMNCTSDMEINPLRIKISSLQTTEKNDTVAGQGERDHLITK
Integrin alpha-V/beta-3, sequence (P06756 891-1048 limits assumed): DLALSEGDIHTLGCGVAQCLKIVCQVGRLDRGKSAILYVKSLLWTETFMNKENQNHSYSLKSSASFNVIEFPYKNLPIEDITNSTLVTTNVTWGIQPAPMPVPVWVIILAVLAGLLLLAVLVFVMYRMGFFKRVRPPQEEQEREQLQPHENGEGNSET

SMILES	IC50 (Integrin alpha-V/beta-3) [nM]	IC50 [1] [nM]
N=C(N)NCCC[C@H](N)C(=O)NCC(=O)N[C@@H](CC(=O)O)C(=O)O	> 10000	–
O=C(NC[C@H](NS(=O)(=O)c1ccccc1)C(=O)O)c1ccc(OCCC2CCNCC2)cc1	> 1000	10
O=C(NC[C@H](NS(=O)(=O)c1ccccc1)C(=O)O)c1ccc(N2CCNCC2)cc1	> 1000	–

Further lines, results first:

IC50 (Integrin alpha-V/beta-3) [nM]	IC50 [1] [nM]	SMILES
0.08	–	Nc1cccc(CCc2ccc(C(=O)NC[C@H](NS(=O)(=O)c3ccccc3)C(=O)O)cc2)n1
3.3	–	O=C(O)CC(NC(=O)CCCCc1ccc2c(n1)NCCC2)c1cncnc1 (stereo not drawn)
> 1000	–	CCCCS(=O)(=O)N[C@@H](Cc1ccc(OCCCCC2CCNCC2)cc1)C(=O)O [TIROFIBAN]
0.11	–	CC1(C)[C@@H]2CC[C@@]1(CS(=O)(=O)N[C@@H](CNC(=O)c1ccc(CCc3ccc4c(n3)NCCC4)cc1)C(=O)O)C(=O)C2
